CHOP inhibitor: inhibitors of CHOP promoter induction, primary screen, cell-based, unfolded protein response, luciferase reporter | inhibition, % at 10 µM | CHO-K1 CHOP-promoter luciferase, tunicamycin-induced, 15-18 h | 3.8% of 220,000 active | AID 2732, 2010;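 active = compounds that reduced the stress-induced luciferase reporter signal by more than about 70% of percent inhibition, limit read from the data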
S1P3 antagonist: S1P3 receptor antagonists, primary screen, cell-based; CHO S1P3 NFAT-BLA reporter, FRET fluorescence, antagonist mode; AID 485, 2006; 0.27% of 170,000 active; inhibition, % at 4.98 µM; Sphingosine 1-phosphate receptor 3 (Homo sapiens), Q99500;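 active = inhibition above the plate cutoff, the mean inhibition of test wells on that plate plus 3 SD, cut at about 28% in these data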;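 note: cells challenged with S1P at its EC80 of 0.8 µM; blue over green emission ratio from cleaved BLA substrate after 4 h stimulation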
Hsp70 act: Hsp70 transcriptional activators, primary screen, cell-based, HeLa, Hsp70 promoter luciferase, luminescence, 10 µM; 0.04% of 200,000 active; HeLa Hsp70 promoter luciferase reporter; scaled: vehicle 0, proteasome-inhibitor control 100%; activation, % at 10 µM;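 active = activation above the mean across all tested compounds plus 3 SD, cutoff set per campaign, cut at about 5.5% in these data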
Mdm2 ligase inh: MDM2-luciferase reporter signal enhancers, primary screen, MDM2 E3 ligase inhibitor project, cell-based, luminescence, 1536-well; cell-based MDM2 ubiquitination luciferase reporter, 2 h; 0 = plate control, 100 = twice control, blank-subtracted; 0.11% of 210,000 active; E3 ubiquitin-protein ligase Mdm2 (Homo sapiens), Q00987; signal enhancement, % at 5 µM;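 active = signal enhancement of 30% or more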;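 note: luminescence tracks abundance of the self-degrading MDM2-luciferase fusion protein; higher signal means inhibition of MDM2 E3 ligase activity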
Target sequence (Q00987 whole entry, looked up, the tested form may be a part): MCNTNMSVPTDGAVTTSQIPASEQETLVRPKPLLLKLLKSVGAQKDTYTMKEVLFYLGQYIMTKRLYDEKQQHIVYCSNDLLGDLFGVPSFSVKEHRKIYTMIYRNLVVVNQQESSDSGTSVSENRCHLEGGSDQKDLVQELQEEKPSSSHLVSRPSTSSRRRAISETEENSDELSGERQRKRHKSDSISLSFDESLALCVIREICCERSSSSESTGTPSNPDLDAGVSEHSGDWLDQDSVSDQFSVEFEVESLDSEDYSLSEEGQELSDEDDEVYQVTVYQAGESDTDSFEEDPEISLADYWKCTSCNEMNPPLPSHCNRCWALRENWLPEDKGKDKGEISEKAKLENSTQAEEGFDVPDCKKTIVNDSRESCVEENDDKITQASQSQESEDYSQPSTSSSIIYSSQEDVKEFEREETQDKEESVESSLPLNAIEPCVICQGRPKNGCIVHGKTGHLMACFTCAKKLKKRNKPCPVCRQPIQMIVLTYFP
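Material: stable MDM2–luciferase fusion reporter cells / Quantity: 2000 cells/well / Dosing: single 5 µM compound dose, 0.2% final DMSO / Buffer or medium: DMEM / Schedule: 4 h cell settling then 2 h compound exposure, 37 °C / Detection: luminescence with SteadyLite reagent, 15 min at room temperature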
CHOP inh conf: retest of CHOP induction inhibitors, confirmation, cell-based; 45% of 2,100 active; inhibition, % at 10 µM; CHO-CHOP promoter luciferase reporter, tunicamycin-induced, luminescence; shares compounds with CHOP inhibitor;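 active = mean of three repeat readings of reporter signal inhibition above a set limit, cut at about 70% in these data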
A number is an active result; – = inactive; · = not tested or not shown. Most compounds without a hit are left out; they make up all but 4% or so of the library.

SMILES	CHOP inhibitor	S1P3 antagonist	Hsp70 act	Mdm2 ligase inh	CHOP inh conf
COc1ccc2nc3sc(C(=O)NCc4cccs4)c(N)c3cc2c1	102	54	–	–	–
Cc1cc(C)cc(-n2nnc(C(=O)NCc3ccccc3Cl)c2N)c1	–	–	–	–	·
C[C@H](NC(=O)c1[nH]cnc1C(=O)Nc1ccc(Cl)cc1)C(=O)OC(C)(C)C	104.5	·	·	–	91.3
CC(=O)N1CCc2cc(S(=O)(=O)NCCC(=O)N3CCN(Cc4ccccc4)CC3)ccc21	–	·	–	–	·
COc1cc(N=c2ssnc2Cl)cc(OC)c1	106	–	–	–	–
COc1ccc(S(=O)(=O)Nc2nc3c(s2)CCCC3)cc1	–	–	–	–	·
O=C(CSc1cccc(C(F)(F)F)c1)NC(=O)c1ccccc1	–	–	–	–	·
COc1ccc(NC(=O)C2CC(=O)N/C(=N/NC(=O)c3ccc(Cl)cc3)S2)cc1 (configuration not stated)	–	–	·	–	·
CC(C)N1CCN(Cc2coc3ccccc3c2=O)CC1CCO (configuration not stated)	–	–	–	–	·
Cc1ccccc1NC(=O)C(=Cc1ccc(C(=O)O)cc1)C(=O)Nc1ccccc1C	102.9	–	–	–	–
O=C1CC(c2cccc(Cl)c2)CC(O)=C1C=Nc1cccc(Cl)c1 (configuration not stated)	99.0	–	–	–	72.3
Cc1cccc(/C=C/c2nc3ccccc3c(=O)n2Cc2ccccc2)c1	–	–	–	·	·
O=[N+]([O-])/C=C\c1ccc(N2CCCC2)c(F)c1	108.6	–	–	–	–
Cc1nc2ccccn2c1C(=O)N=Nc1c(O)n(CCC(C)C)c2ccccc12	101.5	–	–	–	105.0
CC12CCC(C/C1=N/NC(=O)COc1ccccc1Cl)C2(C)C (configuration not stated)	–	–	–	–	·
COc1cccc(/C=N\NC(=O)c2ccc(Cn3cc(Br)c([N+](=O)[O-])n3)o2)c1O	97	–	–	–	–
CCc1cccc(C)c1NC(=O)CO/N=C(\N)CC(=O)NC1CCCCC1	–	–	–	–	·
CC(=O)C(C(C)=O)c1c(Cl)c(O)c(O)c2c(C(=O)c3ccccc3)coc12	·	–	–	–	100.3
O=c1c2cc(Br)ccc2nc(-c2cccc(C(F)(F)F)c2)n1O	99.0	·	–	–	–
CCOc1ccc(C2C=C(c3ccc(C)cc3)Nc3nnnn32)cc1 (configuration not stated)	107.0	–	–	–	77.1
COC(=O)CSc1nc2ccccc2o1	–	·	–	–	·
CC1(C)Oc2ccc3ccc(=O)oc3c2/C(=C/Nc2cccc(O)c2)C1=O	105.9	–	–	–	–
CCc1cc(SC#N)cc(CC)c1NC(=O)CCl	96.6	–	–	–	–
Cc1cccc(/C=C/c2nc3ccccc3c(=O)[nH]2)c1	102	–	–	–	121
Fc1ccc(Nc2nc(NCc3ccco3)c3ccccc3n2)cc1	97	–	·	–	73
SMILES	CHOP inhibitor	S1P3 antagonist	Hsp70 act	Mdm2 ligase inh	CHOP inh conf
Nc1nc(-c2ccccc2)c(N=Nc2ccccc2Cl)s1	97.1	–	–	–	80.5
O=C(CNC(=O)C(c1ccccc1)c1ccccc1)N/N=C/c1ccc(O)cc1O	–	–	·	–	·
CCCCOc1ccccc1Cn1c(=O)oc2ccc(C)cc21	–	–	–	–	·
BrC(=C\c1ccccc1)/C=N/N1CCN(Cc2ccccc2)CC1	98	·	–	–	–
CC(NC(=O)Cn1cccc1C(=O)c1ccccc1)c1ccc2c(c1)OCCO2 (configuration not stated)	–	–	–	–	·
Cc1ccc2nc(-c3ccc(SCC(=O)Nc4nc(C)cs4)nc3)[nH]c2c1	–	–	–	–	·
CC(=O)Oc1c(C(=O)c2nnc(C)o2)c(=O)n(C)c2ccccc12	–	–	–	–	·
Cc1cccc(NC(=O)NCc2ccc3c(c2)cc(C)n3C)c1	105.6	·	–	–	–
O=C(NCc1ccccc1Cl)C1CCC(CNc2nc(=S)[nH]c3ccccc23)CC1 (configuration not stated)	98.1	–	–	–	–
Cc1nc(C(C)N(C)Cc2nc(Cc3ccccc3F)no2)c(C)s1 (configuration not stated)	–	–	·	–	·
CCN=c1scc(-c2cccs2)n1/N=C/c1cc(OC)ccc1O	–	–	–	–	·
COc1cccc(-n2nnnc2S(C)(=O)=O)c1	113.4	·	–	–	114.7
O=C(Nc1cccc(O)c1)C(Cc1ccccc1)N1C(=O)c2cccc3cccc(c23)C1=O (configuration not stated)	109.2	–	–	·	–
Cc1ccc(C(=O)Cn2c(C(=O)/C=C/c3ccccc3)nc3ccccc32)cc1	–	·	–	–	·
CC1Cc2ccccc2N1C(=O)COC(=O)CNC(=O)c1ccc(Br)o1 (configuration not stated)	–	·	–	–	·
CCCC(=O)NC(Nc1cc(C(F)(F)F)ccc1Cl)C(Cl)(Cl)Cl (configuration not stated)	97	·	–	–	–
COc1ccc(N(CC(=O)Nc2ccc3c(c2)OCCO3)S(=O)(=O)c2c(C)noc2C)cc1	–	–	–	–	·
Cc1nc(N)sc1-c1csc(Nc2ncccn2)n1	103	–	–	–	–
Cc1ccc(NC(=O)c2ccc(Nc3c([N+](=O)[O-])cc([N+](=O)[O-])cc3[N+](=O)[O-])cc2)cc1	104.2	–	–	–	108.1
Nc1nc(NCc2ccco2)nc(Nc2ccccc2)c1[N+](=O)[O-]	–	–	·	–	·
Oc1[nH]c2ccccc2c1N=NC(=S)NCCc1ccccc1	105	–	–	·	76
CN(CCc1cn[nH]c1)Cc1nc(Cc2ccccc2F)no1	–	–	–	–	·
Cc1ccc(S(=O)(=O)N2CCCCC2)cc1NC(=O)Cn1ccsc1=N	–	–	–	–	·
O=C1c2ccccc2C(=O)c2c1oc(C(F)(F)F)c2C(=O)c1ccccc1	107.4	·	–	–	120.6
Cc1ccc2c(c1)CCCN2C(=O)c1ccco1	–	·	–	–	·
SMILES	CHOP inhibitor	S1P3 antagonist	Hsp70 act	Mdm2 ligase inh	CHOP inh conf
COc1ccccc1NC(=O)CN1CCN(CC(=O)Nc2ccc(Cl)c(C(F)(F)F)c2)CC1	–	–	–	–	·
CN(C)S(=O)(=O)c1ccc(Cl)c(NC(=O)COC(=O)CN2C(=O)NC(C)(C)C2=O)c1	–	–	–	–	·
O=C(N/N=C/c1cccc2ccccc12)c1n[nH]c2c1CCCC2	100.7	–	–	–	–
COc1ccc(N(CC(=O)NCc2cccnc2)S(=O)(=O)c2c(C)nn(C)c2C)cc1	–	–	–	–	·
O=C(Nc1ccc(O)c(C(=O)O)c1)Oc1ccccc1	–	–	·	–	·
CC(=O)CC1(OC(C)=O)C(=O)N(C)c2ccccc21 (configuration not stated)	–	–	–	–	·
CN1C2C=C(N(CCc3c[nH]c4ccccc34)C(=O)c3ccc(Cl)cc3)CC1CC2 (configuration not stated)	–	·	–	–	·
COc1cc(-c2nc3c(c(C)nn3-c3ccccc3)c3cc(OC)c(OC)cc23)ccc1O	99	·	–	–	83
